Test [1] deals with Platelet-derived growth factor receptor alpha (Homo sapiens, UniProt P16234). In words: Inhibition of PDGFR alpha phosphorylation in G292 cell. It is filed as functional, cell-based. The procedure, abridged: (§1)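 Cell-based ELISA on intact cells: PDGFR-α in G292 cells, c-kit in M07e cells, both quiesced in 0.1% FBS medium. Serial compound concentrations were added for 1 h at 37 °C, then 50 ng/mL PDGF-AA (G292) or SCF (M07e) was added. Lysates were captured on anti-phosphotyrosine (PY-20) plates overnight at 4 °C. Detection used anti-PDGFR-α or anti-c-kit plus HRP, read at A450. IC50 is the mean of two tests.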

Test [2] concerns the target Mast/stem cell growth factor receptor Kit (Homo sapiens, UniProt P10721). The experiment in a line: Inhibition of c-kit receptor phosphorylation in M07e cell. It is filed as functional, cell-based. The procedure, abridged:
as §1

The text below walks through data of ChEMBL document CHEMBL1146076, “Identification of potent and selective inhibitors of PDGF receptor autophosphorylation” (J Med Chem, 2006).

The IC50 is the concentration needed to halve the response being measured. Higher therefore signals lower potency.

Chain of Mast/stem cell growth factor receptor Kit (P10721 whole entry): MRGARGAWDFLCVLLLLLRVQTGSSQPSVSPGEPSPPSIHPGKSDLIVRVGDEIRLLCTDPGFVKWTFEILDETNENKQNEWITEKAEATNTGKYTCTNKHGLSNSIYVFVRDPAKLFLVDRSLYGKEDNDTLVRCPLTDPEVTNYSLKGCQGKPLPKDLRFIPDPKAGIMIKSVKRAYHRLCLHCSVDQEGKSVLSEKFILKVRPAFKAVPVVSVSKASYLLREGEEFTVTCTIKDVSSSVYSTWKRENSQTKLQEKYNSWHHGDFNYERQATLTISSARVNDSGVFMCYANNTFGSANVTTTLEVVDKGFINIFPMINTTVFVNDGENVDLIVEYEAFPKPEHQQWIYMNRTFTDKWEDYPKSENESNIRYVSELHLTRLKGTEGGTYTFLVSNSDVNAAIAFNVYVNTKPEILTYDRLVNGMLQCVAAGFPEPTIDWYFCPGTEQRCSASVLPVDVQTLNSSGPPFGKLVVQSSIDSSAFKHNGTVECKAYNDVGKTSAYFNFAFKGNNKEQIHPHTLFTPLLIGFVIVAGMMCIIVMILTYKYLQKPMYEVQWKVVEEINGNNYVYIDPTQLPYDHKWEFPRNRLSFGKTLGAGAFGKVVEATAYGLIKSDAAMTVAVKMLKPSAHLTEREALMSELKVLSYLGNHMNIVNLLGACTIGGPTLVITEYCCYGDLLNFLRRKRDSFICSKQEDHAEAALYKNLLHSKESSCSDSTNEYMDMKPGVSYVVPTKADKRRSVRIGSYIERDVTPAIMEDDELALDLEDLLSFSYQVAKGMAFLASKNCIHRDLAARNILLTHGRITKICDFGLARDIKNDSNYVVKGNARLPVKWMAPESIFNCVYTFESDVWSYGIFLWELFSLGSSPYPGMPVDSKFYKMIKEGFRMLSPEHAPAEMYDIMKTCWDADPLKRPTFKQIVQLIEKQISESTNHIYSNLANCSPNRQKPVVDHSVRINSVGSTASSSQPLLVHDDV
Chain of Platelet-derived growth factor receptor alpha (P16234 whole entry): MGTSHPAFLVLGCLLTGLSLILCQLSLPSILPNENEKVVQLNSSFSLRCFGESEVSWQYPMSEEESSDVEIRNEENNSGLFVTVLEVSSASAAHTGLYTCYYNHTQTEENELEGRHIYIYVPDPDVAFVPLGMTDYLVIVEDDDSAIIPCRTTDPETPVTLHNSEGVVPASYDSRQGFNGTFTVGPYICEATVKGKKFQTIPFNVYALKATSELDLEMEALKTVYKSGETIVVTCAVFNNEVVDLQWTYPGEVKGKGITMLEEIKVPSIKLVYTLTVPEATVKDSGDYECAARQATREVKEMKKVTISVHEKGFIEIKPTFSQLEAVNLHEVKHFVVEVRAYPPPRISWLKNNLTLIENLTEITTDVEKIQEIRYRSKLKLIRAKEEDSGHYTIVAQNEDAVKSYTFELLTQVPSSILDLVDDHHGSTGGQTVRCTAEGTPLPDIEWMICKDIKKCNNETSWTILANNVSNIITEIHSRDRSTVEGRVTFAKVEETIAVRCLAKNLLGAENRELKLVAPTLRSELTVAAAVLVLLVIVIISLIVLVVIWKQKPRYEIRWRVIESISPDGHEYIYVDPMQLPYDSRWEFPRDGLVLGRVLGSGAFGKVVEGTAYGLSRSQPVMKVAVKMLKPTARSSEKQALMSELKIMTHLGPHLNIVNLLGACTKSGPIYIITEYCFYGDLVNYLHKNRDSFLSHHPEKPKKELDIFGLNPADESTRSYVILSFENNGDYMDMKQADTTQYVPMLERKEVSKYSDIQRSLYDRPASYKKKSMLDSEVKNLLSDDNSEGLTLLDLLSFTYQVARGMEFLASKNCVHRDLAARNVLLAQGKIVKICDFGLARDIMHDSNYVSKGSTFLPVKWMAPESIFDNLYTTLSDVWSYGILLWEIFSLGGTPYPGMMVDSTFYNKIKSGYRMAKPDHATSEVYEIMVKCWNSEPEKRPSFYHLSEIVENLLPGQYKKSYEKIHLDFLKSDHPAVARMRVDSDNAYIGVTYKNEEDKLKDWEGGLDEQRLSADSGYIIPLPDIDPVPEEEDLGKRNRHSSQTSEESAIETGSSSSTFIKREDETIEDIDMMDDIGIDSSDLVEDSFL

In test [1], `COc1cc2nccc(Oc3ccc(NC(=S)NC(=O)c4ccccc4Cl)cc3)c2cc1OC` came in with a half-maximal inhibitory concentration (IC50) of 0.005 µM. The same measure, in the same setting: the figure for `COc1cc2nccc(Oc3ccc(NC(=S)NC(=O)C4CCCCC4)cc3)c2cc1OC` is 0.015 µM. For the compound `COc1cc2ncnc(Oc3ccc(NC(=O)NCCC4CCCCC4)cc3)c2cc1OC`, the half-inhibitory concentration (IC50) in test [1] is 0.009 µM; in test [2], below 0.03 µM. The corresponding values for `COc1cc2ncnc(Oc3ccc(NC(=S)NCc4ccccc4)cc3)c2cc1OC` are 0.046 µM and 0.303 µM. The matching figures for `COc1cc2ncnc(Oc3ccc(NC(=O)NC4CCCCC4)cc3)c2cc1OC`: 0.007 µM and 0.027 µM. Turning to `COc1cc2nccc(Oc3ccc(NC(=S)NC4CCCCC4)cc3)c2cc1OC`, the IC50 in test [1] came out at 0.04 µM; in test [2], 0.069 µM.

As to `COc1cc2nccc(Oc3ccc(NC(=O)NC4CCCCC4)cc3)c2cc1OC`, the IC50 in test [1] was determined as 0.012 µM; in test [2], 0.022 µM. For the compound `COc1cc2nccc(Oc3ccc(NC(=S)NC(=O)c4ccccc4)cc3)c2cc1OC`, in test [1], the midpoint of inhibition, the IC50, lay at 0.008 µM. `COc1cc2nccc(Oc3ccc(NC(=O)Oc4ccccc4)cc3)c2cc1OC` came in with an IC50 in test [1] of 0.005 µM. For the compound `COc1cc2ncnc(Oc3ccc(NC(=S)NCC4CCCCC4)cc3)c2cc1OC`, the IC50 in test [1] worked out at 0.037 µM; in test [2], 0.153 µM. The matching figures for `COc1cc2nccc(Oc3ccc(NC(=O)OCCC4CCCCC4)cc3)c2cc1OC`: 0.018 µM and 0.08 µM.

For the compound `COc1cc2nccc(Oc3ccc(NC(=O)NCCC4CCCCC4)cc3)c2cc1OC`, the IC50 in test [1] was 0.006 µM; in test [2], below 0.03 µM.
